Assay results as given in ChEMBL document CHEMBL4354865 (J Med Chem, 2020).

Key:
Monocyte [1] = assay: Cytotoxicity against human monocytes assessed as reduction in cell viability at 30 uM measured after 24 hrs by Annexin-V APC/7-AAD staining based flow cytometric analysis
Method in brief: (§1)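 Monocytes from healthy donors (n=3) and from PDAC patients (n=3) were treated for 24 h, with DMSO as control. Viability was normalized to untreated cells. Healthy-donor cells received a range of concentrations; PDAC cells received 30 µM.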

Monocyte [2] = assay: Cytotoxicity against PDAC patient derived monocytes assessed as reduction in cell viability at 30 uM measured after 24 hrs by Annexin-V APC/7-AAD staining based flow cytometric analysis; details: human; method in brief: as §1
[3] = Cytotoxicity against human A375 cells assessed as cell viability at 1 uM measured after 48 hrs by MTT assay relative to control; type: cell-based, A-375; details: read-out: Activity
Method in brief: (§2)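 A375 cells, unstimulated or stimulated with recombinant human IFN-γ, were left untreated or treated with 1 µM compound for 48 h. L-Kyn was measured by HPLC and cell viability was assessed.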

[4] = target: T1, Indoleamine 2,3-dioxygenase 1 (Homo sapiens, UniProt P14902); assay: Inhibition of IDO1 in IFNgamma-stimulated human A375 cells assessed as reduction in L-Kyn level at 1 uM measured after 48 hrs by HPLC analysis relative to control; method in brief: as §2
Target sequence in this assay (P14902 whole entry, looked up): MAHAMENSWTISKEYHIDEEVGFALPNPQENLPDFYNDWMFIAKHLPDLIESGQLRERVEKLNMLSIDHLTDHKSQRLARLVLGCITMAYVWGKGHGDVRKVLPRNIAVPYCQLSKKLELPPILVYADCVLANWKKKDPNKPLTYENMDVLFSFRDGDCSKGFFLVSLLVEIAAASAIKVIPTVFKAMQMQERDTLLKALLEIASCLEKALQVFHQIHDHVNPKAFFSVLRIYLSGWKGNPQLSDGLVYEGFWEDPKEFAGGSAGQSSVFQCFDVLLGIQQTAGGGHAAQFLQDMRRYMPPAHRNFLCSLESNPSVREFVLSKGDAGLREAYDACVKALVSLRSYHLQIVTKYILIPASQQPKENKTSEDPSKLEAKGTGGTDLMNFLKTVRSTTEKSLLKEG

[5] = target: T1, Indoleamine 2,3-dioxygenase 1; assay: Inhibition of IDO1 in IFNgamma-stimulated human A375 cells assessed as reduction in L-Kyn level measured after 48 hrs by HPLC analysis
Target sequence in this assay (P14902 whole entry): as the sequence (P14902 whole entry, looked up) above

Structure (SMILES)	Activity (Monocyte [1])	Activity (Monocyte [2])	viability at 48 h, 1 µM [3]	inhibition [4]	IC50 [5]
NS(=O)(=O)NCCNc1nonc1C(=NO)Nc1ccc(F)c(Br)c1 [EPACADOSTAT]	Non-Toxic	Non-Toxic	97%	–	–
O=C(NCc1cccc(Cn2cnc3ccccc32)c1)c1cc2ccccc2o1	–	–	100%	91%	413 nM
O=C(NCc1cccc(Cn2cnc3ccccc32)c1)c1cc2cc(O)ccc2[nH]1	–	–	99%	71%	781 nM
Cc1cc(C(=O)NCc2cccc(Cn3cnc4ccccc43)c2)ccc1C#N	–	–	94%	44%	–
NCCCC(=O)NCc1cccc(Cn2cnc3ccccc32)c1	–	–	100%	0%	–
O=C(NCc1cccc(Cn2cnc3ccccc32)c1)c1cccs1	–	–	98%	62%	–
N#Cc1ccc(C(=O)NCc2cccc(Cn3cnc4ccccc43)c2)cc1F	–	–	100%	32%	–
O=C(CCN1CCOCC1)NCc1cccc(Cn2cnc3ccccc32)c1	–	–	100%	0%	–
O=C(OCc1cccc(Cn2cnc3ccccc32)c1)c1cc(Br)c[nH]1	–	–	100%	0%	–
N#Cc1ccc(C(=O)NCc2cccc(Cn3cnc4ccccc43)c2)c(F)c1	–	–	99%	37%	–
O=C(NCc1cccc(Cn2cnc3ccccc32)c1)c1ccccc1	–	–	98%	32%	–
O=C(NCc1cccc(Cn2cnc3ccccc32)c1)c1ccco1	–	–	100%	25%	–
O=C(NCc1cccc(Cn2cnc3ccccc32)c1)c1ccc(F)cc1	–	–	89%	88%	961 nM
O=C(NCc1cccc(Cn2cnc3ccccc32)c1)c1nc2ccccc2[nH]1	–	–	100%	83%	407 nM
O=C(Cc1ccc2c(c1)OCO2)NCc1cccc(Cn2cnc3ccccc32)c1	–	–	96%	5%	–
